By IC50 is commonly meant the concentration needed to halve the response being measured.

Results on 25 molecules are retold here after ChEMBL document CHEMBL3867457, “Cytotoxic Ceanothane- and Lupane-Type Triterpenoids from the Roots of Ziziphus jujuba” (J Nat Prod, 2016).

This test in a line: Cytotoxicity against human HepG2 cells assessed as reduction in cell viability measured after 48 hrs by MTT assay. Type of test: functional, cell-based. The conditions noted are these: HepG2, 48 h. Summed up: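 HepG2 cells grown in DMEM with 10% FBS, penicillin/streptomycin, 5% CO2, 37 °C; seeded at 5 × 10^4 cells/mL, attached 12 h. Compounds in DMSO at 1, 5, 10, 25 μM for 48 h; docetaxel positive control. MTT added for 4 h, formazan dissolved in DMSO, absorbance 550 nm. Viability relative to control wells; IC50 with 95% CI by log-concentration regression; three independent replicates.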
Regarding `C=C(C)[C@@H]1CC[C@]2(C(=O)O)CC[C@]3(C)[C@H](CC[C@@H]4[C@@]5(C)C[C@@H](OC(=O)/C=C/c6ccc(O)cc6)[C@H](O)C(C)(C)[C@@H]5CC[C@]43C)[C@@H]12`, the IC50 was determined as 2 µM.
The value for `C=C(C)[C@@H]1CC[C@]2(C(=O)O)CC[C@]3(C)[C@H](CC[C@@H]4[C@@]5(C)[C@@H](C(=O)OC)[C@H](OC(=O)c6ccc(O)c(OC)c6)C(C)(C)[C@@H]5CC[C@]43C)[C@@H]12` was 1.9 µM; that for `C=C(C)[C@@H]1CC[C@]2(C(=O)O)CC[C@]3(C)[C@H](CC[C@@H]4[C@@]5(C)[C@@H](C(=O)O)[C@H](OC(=O)c6ccc(O)c(OC)c6)C(C)(C)[C@@H]5CC[C@]43C)[C@@H]12` was > 10 µM; that for `C=C(C)[C@@H]1CC[C@]2(C(=O)O)CC[C@]3(C)[C@H](CC[C@@H]4[C@@]5(C)C[C@@H](OC(=O)c6ccc(O)cc6)[C@H](O)C(C)(C)[C@@H]5CC[C@]43C)[C@@H]12` was 2.9 µM.
The result for `C=C(C)[C@@H]1CC[C@]2(C(=O)O)CC[C@]3(C)[C@H](CC[C@@H]4[C@@]5(C)C[C@@H](OC(=O)/C=C\c6ccc(O)cc6)[C@H](O)C(C)(C)[C@@H]5CC[C@]43C)[C@@H]12` reads 2.1 µM.
With `C=C(C)[C@@H]1CC[C@]2(C(=O)O)CC[C@]3(C)[C@H](CC[C@@H]4[C@@]5(C)[C@@H](C(=O)OC)[C@H](OC(=O)c6ccc(O)c(O)c6)C(C)(C)[C@@H]5CC[C@]43C)[C@@H]12`, the IC50 worked out at 2.8 µM.
`C=C(C)[C@@H]1CC[C@]2(C(=O)O)CC[C@]3(C)[C@H](CC[C@@H]4[C@@]5(C)[C@H](C(=O)O)[C@H](OC(=O)c6ccc(O)c(OC)c6)C(C)(C)[C@@H]5CC[C@]43C)[C@@H]12`: the IC50 was determined as 3.9 µM.
The value for `C=C(C)[C@@H]1CC[C@]2(C(=O)O)CC[C@]3(C)[C@H](CC[C@@H]4[C@@]5(C)[C@H](C(=O)O)[C@H](OC(=O)c6ccc(O)cc6)C(C)(C)[C@@H]5CC[C@]43C)[C@@H]12` was > 10 µM; that for `C=C(C)[C@@H]1CC[C@]2(C(=O)O)CC[C@]3(C)[C@H](CC[C@@H]4[C@@]5(C)C[C@@H](OC(=O)c6ccccc6)[C@H](O)C(C)(C)[C@@H]5CC[C@]43C)[C@@H]12` was > 10 µM; that for `C=C(C)[C@@H]1CC=C2CC[C@]3(C(=O)O)[C@H](CC[C@@H]4[C@@]5(C)C=C[C@](C)(CO)[C@@H]5CC[C@]43C)[C@H]21` was 4.9 µM.
The result for `C=C(C)[C@@H]1CC[C@]2(C(=O)O)CC[C@]3(C)[C@H](CC[C@@H]4[C@@]5(C)[C@H](C(=O)OC)[C@H](O)C(C)(C)[C@@H]5CC[C@]43C)[C@@H]12` reads > 10 µM.
For `C=C(C)[C@@H]1CC[C@]2(C(=O)O)CC[C@]3(C)[C@H](CC[C@@H]4[C@@]5(C)[C@@H](C(=O)O)[C@H](O)[C@](C)(CO)[C@@H]5CC[C@]43C)[C@@H]12`, the IC50 is > 10 µM.
For `C=C(C)[C@@H]1CC[C@]2(C(=O)O)CC[C@]3(C(=O)O)[C@H](CC[C@@H]4[C@@]5(C)[C@@H](C(=O)OC)CC(C)(C)[C@@H]5CC[C@]43C)[C@@H]12`, the IC50 is > 10 µM.
As for `C=C(C)[C@@]12CC[C@@]3(CC[C@]4(C(=O)O)[C@H](CC[C@@H]5[C@@]6(C)[C@@H](C(=O)O)CC(C)(C)[C@@H]6CC[C@]54C)[C@H]31)C(=O)O2`, the IC50 is > 10 µM.
The value for `C=C(C)[C@@H]1CC[C@]2(C(=O)O)CC[C@]3(C)[C@H](CC[C@@H]4[C@@]5(C)[C@@H](C(=O)O)[C@H](OC(=O)c6ccc(O)cc6)C(C)(C)[C@@H]5CC[C@]43C)[C@@H]12` was > 10 µM.
The value for `C=C(C)[C@@H]1CC[C@]2(C(=O)O)CC[C@]3(C)[C@H](CC[C@@H]4[C@@]5(C)[C@@H](C(=O)O)[C@H](OC(=O)c6ccc(O)c(O)c6)C(C)(C)[C@@H]5CC[C@]43C)[C@@H]12` was > 10 µM; that for `C=C(C)[C@@H]1CC[C@]2(C(=O)O)CC[C@]3(C)[C@H](CC[C@@H]4[C@@]5(C)C(C=O)=CC(C)(C)[C@@H]5CC[C@]43C)[C@@H]12` was 2 µM.
The value for `C=C(C)[C@@H]1CC[C@]2(C(=O)O)CC[C@]3(C(=O)O)[C@H](CC[C@@H]4[C@@]5(C)[C@@H](C(=O)OC)[C@H](O)C(C)(C)[C@@H]5CC[C@]43C)[C@@H]12` was > 10 µM.
As for `C=C(C)[C@@H]1CC[C@]2(C(=O)O)CC[C@]3(C)[C@H](CC[C@@H]4[C@@]5(C)C[C@@H](OC(=O)c6ccc(O)c(O)c6)[C@H](O)C(C)(C)[C@@H]5CC[C@]43C)[C@@H]12`, the IC50 is > 10 µM.
On to `C=C(C)[C@@H]1CC[C@]2(C(=O)O)CC[C@]3(C(=O)O)[C@H](CC[C@@H]4[C@@]5(C)[C@@H](C(=O)O)CC(C)(C)[C@@H]5CC[C@]43C)[C@@H]12`, for which the IC50 was > 10 µM.
The value for `C=C(C)[C@@H]1CC[C@]2(C(=O)O)CC[C@]3(C)[C@H](CC[C@@H]4[C@@]5(C)C[C@@H](O)[C@H](O)C(C)(C)[C@@H]5CC[C@]43C)[C@@H]12` [ALPHITOLIC ACID] was > 10 µM; that for `C=C(C)[C@@H]1CC[C@]2(C(=O)O)CC[C@]3(C)[C@H](CC[C@@H]4[C@@]5(C)CC[C@H](O)C(C)(C)[C@@H]5CC[C@]43C)[C@@H]12` [BETULINIC ACID] was 5.9 µM; that for `C=C(C)[C@@H]1CC[C@]2(C(=O)O)CC[C@]3(C)[C@H](CC[C@@H]4[C@@]5(C)[C@@H](C(=O)O)[C@H](O)C(C)(C)[C@@H]5CC[C@]43C)[C@@H]12` [CEANOTHIC ACID] was > 10 µM.
The value for `CC(=O)O[C@@]12CO[C@@H]1C[C@H](O)[C@@]1(C)C(=O)[C@H](O)C3=C(C)[C@@H](OC(=O)[C@H](O)[C@@H](NC(=O)OC(C)(C)C)c4ccccc4)C[C@@](O)([C@@H](OC(=O)c4ccccc4)[C@H]21)C3(C)C` [DOCETAXEL ANHYDROUS] was 8.3 µM; that for `C=C(C)[C@@H]1CC[C@]2(C(=O)O)CC[C@]3(C)[C@H](CC[C@@H]4[C@@]5(C)[C@H](C(=O)O)[C@H](O)C(C)(C)[C@@H]5CC[C@]43C)[C@@H]12` [EPICEANOTHIC ACID] was > 10 µM.
